According to ChEMBL document CHEMBL4837204, “Synthesis, biological, and photophysical studies of molecular rotor-based fluorescent inhibitors of the trypanosome alternative oxidase” (Eur J Med Chem, 2021):

Key:
[1] = Resistance factor, ratio of EC50 for antitrypanosomal activity against drug resistant Trypanosoma brucei B48 to EC50 for antitrypanosomal activity against bloodstream form of wild type Trypanosoma brucei brucei S427 trypomastigotes; type: functional
Method in brief: (§1)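 The assay used bloodstream forms in HMI-9 at 37 °C, 5% CO2, 2 × 10⁵ cells/mL, read at ex 544/em 590 nm. EC50 came from a variable-slope sigmoidal fit, at least 3 experiments.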

[2] = tested on: Trypanosoma brucei brucei; test: Antitrypanosomal activity against bloodstream form of Trypanosoma brucei brucei AQP1-3 KO trypomastigotes incubated for 48 hrs by resazurin dye based fluorescence assay; type: functional, organism-based
Method in brief: (§2)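 Bloodstream T. b. brucei in complete HMI-9 at 37 °C, 5% CO2, 2 × 10⁵ cells/mL, exposed to doubling dilutions of compound for 48 h. Resazurin was then added and cells were incubated a further 24 h. Fluorescence was read at ex 544/em 590 nm with a drug-free control and pentamidine as positive control. EC50 came from a variable-slope sigmoidal fit, at least 3 independent experiments.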

[3] = Selectivity index, ratio of CC50 cytotoxicity against HEK293T cells to EC50 for antitrypanosomal activity against bloodstream form of wild type Trypanosoma brucei brucei S427 trypomastigotes; type: toxicity, cell-based; conditions: human; read-out: Ratio CC50/EC50
Method in brief: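 SI = CC50 on HEK 293T divided by EC50 on WT s427. For HEK 293T, cells adhered 24 h, were exposed 30 h, then given resazurin for 24 h (ex 530/em 590). For trypanosomes, cells were exposed 48 h, then given resazurin for 24 h (ex 544/em 590). Both values came from dose-response fits.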

[4] = target: Alternative oxidase, mitochondrial (Trypanosoma brucei brucei, UniProt Q26710); test: Inhibition of recombinant Trypanosoma brucei brucei alternative oxidase using ubiquinol as substrate preincubated for 2 mins followed by substrate addition by UV-Vis spectrophotometry
Method in brief: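 Recombinant ΔMTS-TAO was preincubated for 2 min with varying inhibitor amounts at 25 °C in 50 mM Tris-HCl pH 7.4 with 0.05% octaethylene glycol monododecyl ether. The reaction was started with ubiquinol, and its oxidation was followed at 278 nm for 2 min. DMSO served as negative control and ascofuranone/SHAM as positive controls. IC50 came from residual activity versus inhibitor concentration.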

[5] = tested on: Trypanosoma brucei brucei; test: Antitrypanosomal activity against drug resistant Trypanosoma brucei B48 incubated for 48 hrs by resazurin dye based fluorescence assay; type: functional, organism-based; conditions: B48, 48 h; method in brief: as §2
[6] = Resistance factor, ratio of EC50 for Antitrypanosomal activity against bloodstream form of Trypanosoma brucei brucei AQP1-3 KO trypomastigotes to EC50 for antitrypanosomal activity against bloodstream form of wild type Trypanosoma brucei brucei S427 trypomastigotes; type: functional; method in brief: as §1
[7] = tested on: Trypanosoma brucei brucei; test: Antitrypanosomal activity against bloodstream form of wild type Trypanosoma brucei brucei S427 trypomastigotes incubated for 48 hrs by resazurin dye based fluorescence assay; type: functional, organism-based; conditions: S427, 48 h; method in brief: as §2
[8] = Drug localization in mitochondria of Trypanosoma brucei brucei at 40 uM incubated for 60 mins by MTG dye based confocal microscopy analysis; type: ADME; conditions: 1 h
Method in brief: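 Bloodstream T. b. brucei at 2 × 10⁶ cells/mL were given compound in complete HMI-9 for 1 h at 37 °C, 5% CO2. MitoTracker Green (100 nM final) was added for 10 min. Cells were then pelleted, PBS-washed and stained with Hoechst 33342 for 10 min in the dark. They were immobilised in PBS-primed CyGEL and imaged for overlap with MTG.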

[9] = Drug localization in mitochondria of mouse MC3T3-E1 cells at 0.6 uM incubated for 30 mins by MTDR staining based single-photon excitation fluorescence analysis; type: ADME; conditions: mc3t3-e1, 0.5 h
Method in brief: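 MC3T3-E1 preosteoblasts were grown in αMEM with 10% FBS, glutamine and pen/strep, then seeded at 25,000 cells/well on glass-bottom slides. Cells were preincubated with compound for 30 min at 37 °C, then given MitoTracker Deep Red (16 nM final) for 30 min. Confocal imaging used alternating excitation: 561 nm with detection at 580–630 nm, and 640 nm with detection at 650–720 nm.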

[10] = Cytotoxicity against HEK293T cells assessed as reduction in cell viability […] by resazurin dye based fluorescence assay; set-up: species or system HEK-293T; conditions: human
[11] = Drug localization in mitochondria of mouse MC3T3-E1 cells incubated for 30 mins by […] based two-photon excitation microscopy analysis; type: ADME; conditions: mc3t3-e1, 0.5 h
[12] = Drug localization in rat liver mitochondria; type: ADME
Method in brief: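 Rat liver was homogenised in 20 mM HEPES/250 mM sucrose, pH 7.4. After 800×g spins, mitochondria were enriched at 9000×g. Probe at 3 × 10⁻⁷ M was incubated with the mitochondrial suspension for 20 min at room temperature, then spun at 10,000×g for 10 min. Supernatant emission (ex 470 and 540 nm) was compared with probe in buffer alone to estimate the fraction partitioned into mitochondria.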

[13] = Drug uptake in bloodstream form of wild type Trypanosoma brucei brucei S427 trypomastigotes assessed as increase in fluorescent signal at 0.2 uM measured by fluorimeter; type: ADME
Method in brief: (§3)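 Mid-log bloodstream 427WT or aqp1-3 null cells were washed and resuspended at 10⁸ cells/mL in assay buffer. Fluorescence was read continuously at 37 °C, 5% CO2 (ex 544/em 620). After a background period, compound was added at the stated final concentration. Each trace averages 3 replicate wells on one plate.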

[14] = Drug uptake in bloodstream form of Trypanosoma brucei brucei AQP1-3 KO trypomastigotes at 0.2 to 2 uM measured after 1 hr by fluorimeter; type: ADME; conditions: dose 0.2-2 µM; method in brief: as §3

Chain of Alternative oxidase, mitochondrial (Q26710 whole entry): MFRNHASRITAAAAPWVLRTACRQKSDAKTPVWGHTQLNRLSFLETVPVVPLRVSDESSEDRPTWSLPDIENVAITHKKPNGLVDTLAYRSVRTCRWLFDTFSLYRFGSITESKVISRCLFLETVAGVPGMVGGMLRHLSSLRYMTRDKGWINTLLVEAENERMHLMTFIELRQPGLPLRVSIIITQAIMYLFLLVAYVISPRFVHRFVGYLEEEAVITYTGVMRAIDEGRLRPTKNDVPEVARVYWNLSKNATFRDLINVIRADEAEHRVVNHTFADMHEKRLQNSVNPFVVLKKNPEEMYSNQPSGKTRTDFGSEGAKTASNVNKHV

Row | SMILES | Ratio EC50 [1] | EC50 [2] [µM] | selectivity ratio [3] | IC50 [4] [µM] | EC50 [5] [µM] | Ratio EC50 [6] | EC50 [7] [µM] | Drug uptake [8] | Drug uptake [9] | CC50 [10] [µM] | Drug uptake [11] | Drug uptake [12] [%] | Drug uptake [13] | Drug uptake [14]
1 | Cc1cc(O)cc(O)c1C(=O)OCCCCCCCCCCCCCC[n+]1ccc(/C=C/c2cc3c4c(c2O)CCCN4CCC3)cc1.[Br-] | 1.17 | 1.05 | > 100 | 0.36 | 1.19 | 1.03 | 1.01 | Active | Active | > 100 | Active | 66 |  | 
2 | Cc1cc[n+](CCCCCCCCCCCCCCOc2cc(C)c(C(=O)O)c(O)c2)cc1 |  | 16.6 | > 10 | 1.8 |  | 0.84 |  |  |  | > 20 |  |  |  | 
3 | N=C(N)c1ccc(OCCCCCOc2ccc(C(=N)N)cc2)cc1 [PENTAMIDINE] | 102 | 0.034 |  |  | 0.5 | 6.9 | 0.0049 |  |  |  |  |  |  | 
4 | Cc1cc[n+](CCCCCCCCCCCCCCOC(=O)c2c(O)cc(O)c(Cl)c2C)cc1 | 1.53 | 0.19 | 182 | 0.72 | 0.22 | 0.8 | 0.24 |  |  | 43.7 |  |  |  | 
5 | Cc1c(Cl)c(O)cc(O)c1C(=O)OCCCCCCCCCCCCCCBr | 1.48 | 13.1 | 8.2 | 0.75 | 10.1 | 1.91 | 6.84 |  |  | 55.9 |  |  |  | 
6 | Cc1cc[n+](CCCCCCCCCCCCCCOC(=O)c2c(C)c(Cl)c(O)c(Cl)c2O)cc1 | 1.03 |  | 1.7 | 0.91 | 2.64 |  | 2.55 |  |  | 4.4 |  |  |  | 
7 | COC(=O)c1c(C)cc(OCCCCCCCCCCCCCC[n+]2ccc(/C=C/c3cc4c5c(c3O)CCCN5CCC4)cc2)cc1O | 1.1 | 0.44 | 43.6 | 0.042 | 0.59 | 0.81 | 0.54 |  |  | 23.6 |  |  |  | 
8 | Cc1cc[n+](CCCCCCCCCCCCCCOC(=O)c2c(C)cc(O)cc2O)cc1 | 1.04 |  | 13.8 | > 5 | 0.06 |  | 0.055 |  |  | 0.76 |  |  |  | 
9 | Cc1cc(O)cc(OCCCCCCCCCCCCCC[n+]2ccc(/C=C/c3cc4c5c(c3O)CCCN5CCC4)cc2)c1.[Br-] | 1.25 | 0.43 | 44.1 | 0.145 | 0.63 | 0.85 | 0.5 |  | Active | 22.2 |  |  |  | 
10 | Oc1c(/C=C/c2cc[n+](CCCCCCCCCCCCCCBr)cc2)cc2c3c1CCCN3CCC2.[Br-] | 1.16 | 0.34 | 62.6 | > 5 | 0.49 | 0.79 | 0.43 |  |  | 26.7 |  |  | Not Active | Not Active
